This passage reports IC50, Drug metabolism and solubility results from ChEMBL document CHEMBL4033788, “Novel Ligustrazine-Based Analogs of Piperlongumine Potently Suppress Proliferation and Metastasis of Colorectal Cancer Cells in Vitro and in Vivo” (J Med Chem, 2018).

Converted amounts (≈) assume the structure as drawn. Some results are limits rather than exact numbers.

Data set [1] has as its system HCT-116. Briefly: Antiproliferative activity against human HCT116 cells after 72 hrs by MTT assay. The format is functional, cell-based. Conditions: HCT-116, 72 h. In a few lines:
(§1)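 Cells grown in RPMI 1640 with 10% FBS in 96-well plates overnight, then exposed to test agents in triplicate for 72 h. MTT (5 mg/mL stock) added for the last 4 h, formazan dissolved in DMSO, absorbance read at 570 nm. Inhibition = (1 − OD treated/OD control) × 100%.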
On the technique in general: Tetrazolium assays rely on reduction of a dye to a coloured formazan, in cell work by metabolically active cells.

Data set [2] has as its system K562. The data set can be described thus: Antiproliferative activity against human K562 cells after 72 hrs by MTT assay. The conditions noted are these: K562, 72 h. The format is functional, cell-based. In a few lines:
as §1

Data set [3] relates to U-87 MG. The data set can be described thus: Antiproliferative activity against human U87MG cells after 72 hrs by MTT assay. Format: functional, cell-based, U-87MG ATCC. In a few lines:
as §1

For data set [4], the system named is A549. Briefly: Antiproliferative activity against human A549 cells after 72 hrs by MTT assay. The format is functional, cell-based. The conditions noted are these: A549, 72 h.
A short description of data set [5]: Drug level in DMSO treated with (E)-3-Chloro-1-(3-(3,5,6-trimethylpyrazin-2-yl)acryloyl)-5,6-dihydropyridin-2(1H)-one at 5 mg up to 8 hrs in presence of methyl thioglycolate by 1H NMR analysis.
In data set [6] the test system is HCT-116. The data set can be described thus: Antiproliferative activity against human HCT116 cells after 72 hrs in presence of piperlongumine by MTT assay. The conditions noted are these: HCT-116, 72 h. Format: functional, cell-based. In a few lines: as §1
Data set [7] deals with A549. The data set can be described thus: Antiproliferative activity against human A549 cells after 72 hrs in presence of piperlongumine by MTT assay. The format is functional, cell-based. The conditions noted are these: A549, 72 h. A digest of the protocol: as §1
Data set [8] deals with U-87 MG. Briefly: Antiproliferative activity against human U87MG cells after 72 hrs in presence of piperlongumine by MTT assay. The format is functional, cell-based, U-87MG ATCC. In a few lines: as §1
For data set [9], the system named is K562. The data set can be described thus: Antiproliferative activity against human K562 cells after 72 hrs in presence of piperlongumine by MTT assay. Format: functional, cell-based. Conditions: K562, 72 h. A digest of the protocol: as §1
Data set [10] is described as follows: Solubility of compound in phosphate buffer at pH 7.4 after 8 hrs by HPLC analysis. Format: physicochemical. A digest of the protocol:
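Compound was shaken in 50 mM phosphate buffer (pH 7.4) at 20 °C, centrifuged, and the supernatant analysed by HPLC. Conditions were a C18 column, acetonitrile–water 60/40 (v/v) at 1.0 mL/min, with detection at 254 nm. Run in triplicate.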

The nature of data set [11]: Aqueous solubility of compound by HPLC analysis. Format: physicochemical. The conditions noted are these: water. A digest of the protocol: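 Compound shaken in pure water or 50 mM phosphate buffer pH 7.4 at 20 °C, then centrifuged. Supernatant assayed by C18 HPLC (acetonitrile–water 60/40, 1.0 mL/min, 254 nm). Triplicate.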

In the case of `Cc1nc(C)c(/C=C/C(=O)N2CCCCC2=O)nc1C`, the IC50 in the data set on HCT-116 [1], with K562 [2], in the data set with U-87 MG [3] and in the data set on A549 [4] was more than 50 µM each time.
As to `COC(=O)CSC1CCN(C(=O)/C=C/c2nc(C)c(C)nc2C)C(=O)C1Cl` (configuration not stated), in data set [5], the Drug metabolism entry is listed as “Metabolite detected”.
For the compound `Cc1nc(C)c(C)nc1C` [LIGUSTRAZINE], the IC50 with HCT-116 [6] was determined as 8.17 µM; in the data set on A549 [7], 15.2 µM; in the data set on U-87 MG [8], 16.1 µM; with K562 [9], 5.09 µM.
The compound `Cc1nc(C)c(/C=C/C(=O)N2CCC=CC2=O)nc1C` registered a solubility at 8 h in data set [10] of 328 µg/mL (≈ 1210 µM). Further, the IC50 in the data set with HCT-116 [1] turned out to be 1.67 µM; with K562 [2] it was 1.13 µM; in the data set on U-87 MG [3] it was 8.73 µM; in the data set on A549 [4], 4.86 µM. This compound returned a solubility in data set [11] of 42.6 µg/mL (≈ 157 µM).
For `Cc1nc(C)c(/C=C/C(=O)N2CCC=C(Br)C2=O)nc1C`, the concentration in solution in [10] (solubility at 8 h) was 67.3 µg/mL (≈ 192 µM). The IC50 in the data set on HCT-116 [1] is 0.46 µM; in the data set on K562 [2], 0.48 µM; in the data set with U-87 MG [3], 4.28 µM; in the data set on A549 [4], 2.48 µM. Also, the concentration in solution in data set [11] (solubility) came to 20.2 µg/mL (≈ 57.6 µM).
Take `Cc1nc(C)c(/C=C/C(=O)N2CCC=C(I)C2=O)nc1C`: the solubility at 8 h in data set [10] was found to be 49.9 µg/mL (≈ 125 µM). Also, the half-maximal inhibitory concentration (IC50) in the data set on HCT-116 [1] amounted to 0.76 µM; in the data set with K562 [2], 0.64 µM; in the data set on U-87 MG [3], 7.26 µM; with A549 [4] it was 3.19 µM. The compound further returned a solubility in data set [11] of 14.5 µg/mL (≈ 36.5 µM).

As usually defined, the IC50 is the point on the concentration scale where inhibition reaches its midpoint. The solubility is the concentration that dissolves in the medium under given conditions.
